# From PubChem
# A selection: hits, their analogues and other compounds. The true share with any hit is near 2.6%.
# PG9 binder: binders of HIV-1 gp120 antibody PG9, primary screen, biochemical, TR-FRET; TR-FRET gp120-PG9 antibody binding; hit rate 0.43% among 360,000; inhibition, % at 6.7 µM; in the data active means inhibition above about 8.5%
# NR2E3 ag-1: inhibitors of NR2E3-RetCOR corepressor binding, primary screen, NR2E3 agonist project, biochemical, TR-FRET, GST-NR2E3, biotin-RetCOR; AID 2300, 2010; inhibition of corepressor binding, % at 4.78 µM; hit rate 0.12% among 320,000; Photoreceptor-specific nuclear receptor (Homo sapiens), Q9Y5X4; 1536-well;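 active means percent inhibition above the cutoff of mean plus 3 SD of all tested compounds, set per screening campaign, cut at about 20% in these data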;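 further: 0% = DMSO wells and 100% = biotin wells as full block of FRET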
#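 Material – GST-tagged NR2E3 plus biotinylated RetCOR corepressor · Quantity – NR2E3 fusion 1.35 nM · Times – 5 h incubation at 4 °C · Medium – pH 7.5 Tris-based buffer · Technique – TR-FRET, Eu(K)-anti-GST donor, streptavidin-D2 acceptor, ex 340, em 617/671 nm · Benchmarks – high control biotin, low control 0.6% DMSO · Format – 1536-well plates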
# rCAG RNA binder: binders of r(CAG) RNA repeats, primary screen, biochemical, fluorescence; r(CAG) RNA repeat, TO-PRO-1 dye displacement fluorescence; inhibition, % at 3 µM; hit rate 1.3% among 370,000; AID 651821, 2012;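 active means inhibition above the plate cutoff, the mean of all test compounds on that plate plus 3 SD, cut at about 35% in these data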;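 further: 0% = DMSO alone and 100% = 100 µM mitoxantrone as full dye displacement; higher means more dye released from RNA so lower well fluorescence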
# Rev-erbA mod: modulators of Rev-erb alpha DNA binding, primary screen, biochemical, FITC-DNA, fluorescence polarization, uHTS; activity, % at 10 µM; Rev-erbα–FITC-DNA binding, 90 min; hit rate 0.79% among 370,000;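 active means activity above about 14%, limit read from the data; passing the limit was not always enough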;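 further: 0% = DMSO wells with 35 nM protein and 100% = DMSO wells with 750 nM protein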
# Target sequence (P20393 whole entry, looked up): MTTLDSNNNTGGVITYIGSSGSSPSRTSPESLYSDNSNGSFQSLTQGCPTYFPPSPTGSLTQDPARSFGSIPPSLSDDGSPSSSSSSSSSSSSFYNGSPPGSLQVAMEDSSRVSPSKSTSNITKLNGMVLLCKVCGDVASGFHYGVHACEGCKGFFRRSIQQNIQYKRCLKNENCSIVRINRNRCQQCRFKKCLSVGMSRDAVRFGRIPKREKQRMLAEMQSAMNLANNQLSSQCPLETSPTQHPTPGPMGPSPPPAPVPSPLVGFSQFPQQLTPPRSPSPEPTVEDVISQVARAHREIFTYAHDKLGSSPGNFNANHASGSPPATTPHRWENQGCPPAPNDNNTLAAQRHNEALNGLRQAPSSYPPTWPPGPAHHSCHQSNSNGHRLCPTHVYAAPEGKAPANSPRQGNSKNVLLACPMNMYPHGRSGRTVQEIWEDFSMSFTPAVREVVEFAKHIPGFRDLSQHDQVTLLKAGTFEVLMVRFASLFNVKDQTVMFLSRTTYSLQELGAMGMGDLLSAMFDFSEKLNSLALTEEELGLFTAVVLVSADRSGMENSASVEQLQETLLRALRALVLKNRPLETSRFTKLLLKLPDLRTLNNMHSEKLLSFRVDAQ
# NR2E3 ag-2: NR2E3 agonists in two-hybrid cells, primary screen, cell-based, luminescence, CHO-S, Gal4-NCOR/VP16-NR2E3 | luciferase | inhibition of corepressor binding, % at 3.98 µM | hit rate 0.35% among 360,000;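 active means inhibition above the mean of all tested compounds plus 3 SD, cut at about 70% in these data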;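 further: 0% = DMSO with NR2E3 transfected cells and 100% = cells lacking NR2E3 construct; higher means lower luciferase signal from less NR2E3 corepressor binding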
# NR2E3 ag conf: NR2E3 agonist confirmation in cells, cell-based, luminescence, CHO-S two-hybrid; shares compounds with NR2E3 ag-2; CHO-S mammalian two-hybrid NR2E3-NCOR, luciferase luminescence; inhibition, % at 3.98 µM; hit rate 51% among 2,300; AID 624378, 2012;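 active means average inhibition above a cutoff equal to the mean inhibition of all tested compounds plus one SD, cut at about 70% in these data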;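 further: 0% = DMSO in NR2E3 cells and 100% = DMSO in cells lacking NR2E3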
# VP16 counter: GAL4-VP16 reporter modulators, confirmation, counter-screen for NR2E3 agonist project, cell-based, luminescence, CHO-S, high throughput. shares compounds with NR2E3 ag-2. inhibition, % at 3.98 µM. CHO-S GAL4-VP16 luciferase reporter. AID 624379, 2012. hit rate 29% among 2,300;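 active means mean inhibition above a cutoff equal to the average over all tested compounds plus one standard deviation, cut at about 70% in these data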;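 further: luciferase from a UAS reporter driven by GAL4-VP16 transactivation; 0% = DMSO with VP16-transfected cells and 100% = DMSO with cells lacking VP16; higher means less reporter light so more repression of VP16 activity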
# An asterisk follows results filed as active; · = not tested or not shown.
SMILES,PG9 binder,NR2E3 ag-1,rCAG RNA binder,Rev-erbA mod,NR2E3 ag-2,NR2E3 ag conf,VP16 counter
O=c1c2c(nc3c(-c4ccc(Cl)cc4)c[nH]n13)CCC2,0,-6,15,1,77*,66,50
COc1ccccc1C(=O)Nc1nnc([C@@H]2C[C@H](O)[C@@H](CO)O2)s1,3,·,3,-2,7,·,·
O=C(c1cc2sccc2n1Cc1ccc(F)cc1)N1CCN(c2nc3ccccc3s2)CC1,2,2,4,1,74*,92*,64
O=S1(=O)CCOC[C@H](Cc2ccccc2)N1Cc1ccccc1,-1,-2,-1,1,-2,·,·
Cc1cc(=O)c2c(ccc3c(=O)cc(C)[nH]c32)[nH]1,0,·,3,-1,·,·,·
CN(C)S(=O)(=O)N1CCC(Oc2cccc(C(=O)NC3CCCCCC3)c2)CC1,-2,-3,-6,0,91*,60,54
O=S(=O)(c1ccc2c(c1)C(O)c1ccccc1CC2)C(F)(F)F (stereo not given),-1,0,-2,4,56,57,53
Cc1ccsc1C(=O)N1CCN(C(=O)c2ccco2)CC1,-1,1,0,2,1,·,·
Cc1ccc(C(=O)N/N=C/c2ccc([N+](=O)[O-])s2)cc1,-3,-4,4,-4,69,-3,68
CN(CC(=O)Nc1cccc(F)c1)C(=O)c1cccc(S(=O)(=O)N2CCN(Cc3ccccc3)CC2)c1,-1,·,6,-9,22,·,·
CC(C)(C)c1cccc(Cn2nnc3ccccc32)c1O,-2,1,-2,3,62,55,66
CC(=O)c1c(C)[nH]c(C(=O)OCC(=O)Nc2ccc(Cl)cc2[N+](=O)[O-])c1C,-1,-1,1,-5,86*,96*,89*
CCC(Sc1nc(C)cc(=O)[nH]1)C(=O)Nc1sc2c(c1C#N)CCCC2 (stereo not given),0,1,55*,4,88*,76*,53
Clc1ccc2nc(-c3ccccn3)c(Nc3ccc4c(c3)OCO4)n2c1,0,2,2,9,52,-66,-87
O=C(c1ccc(S(=O)(=O)Nc2ccccc2F)cc1)N1CCN(c2ccccn2)CC1,1,·,14,-2,-15,·,·
CC1CCCC(C)N1C(=O)c1ccccc1 (stereo not given),0,·,0,3,·,·,·
Cc1ccc(-c2cc(-c3nnc(SCC(=O)NC4CCCCC4)n3N)[nH]n2)cc1,·,·,2,14,·,·,·
O=C(O)CCSc1nc2ccccc2s1,1,2,3,4,54,53,67
CN(Cc1ccc(Cl)c(Cl)c1)C(=O)c1cccc(S(=O)(=O)N2CCN(Cc3ccccc3)CC2)c1,2,-5,5,0,59,63,52
COc1ccc(CNC(=O)c2cccc3c(-c4cnn(C)c4)coc23)cc1OC,0,·,1,11,63,41,34
C[C@H]1CC2C([C@@H](O)C[C@@]3(C)C2CC[C@]3(O)C(=O)COC(=O)CCC(=O)O)[C@@]2(C)C=CC(=O)C=C12 (stereo not given in full),·,·,·,-1,·,·,·
Cc1nn(C)cc1/C=C1\SC(=S)NC1=O,-6,0,-1,-1,-27,·,·
CCCNC(=O)c1cc(C2CCCN(C(=O)c3ccc4ccccc4c3)C2)on1 (stereo not given),2,·,3,0,27,·,·
COc1ccc(C(O)c2nc(-c3ccncc3)cs2)cc1 (stereo not given),0,·,2,-7,63,68,66
COc1ccc(S(=O)(=O)Nc2cccc(F)c2)cc1C,2,1,1,3,-4,·,·
SMILES,PG9 binder,NR2E3 ag-1,rCAG RNA binder,Rev-erbA mod,NR2E3 ag-2,NR2E3 ag conf,VP16 counter
Cc1ccc(S(=O)(=O)NCc2ccncc2)c(C)c1C,-2,3,-4,1,80*,94*,85*
C[C@H](CO)N1C[C@H](C)[C@@H](CN(C)S(=O)(=O)c2ccc(F)cc2)Oc2c(NC(=O)c3ccncc3)cccc2C1=O,2,·,8,1,-28,·,·
O=S(=O)(c1ccccc1C(F)(F)F)N1CCN(c2ncnc3sccc23)CC1,0,·,5,-5,60,67,51
O=[N+]([O-])c1cc(-c2nnc(Nc3ccccc3)c3ccccc23)ccc1N1CCOCC1,-1,0,3,4,-3,·,·
CCOC(=O)Cc1csc(NC(=O)c2sc3nc4cc(C)ccc4cc3c2N)n1,4,7,16,-3,-28,·,·
Cc1cccc(C)c1NC(=O)CNC(=O)C(C)NC(C)c1ccccc1Br (stereo not given),0,0,1,0,-7,·,·
CCOc1ccc(-c2nc(CSCC(=O)NC3CC3)c(C)o2)cc1,·,2,·,·,109*,95*,95*
Cc1cc(C)cc(NS(=O)(=O)c2ccc(-c3cnc(C4CC4)o3)cc2)c1,-2,0,4,4,53,47,34
O=C(NC(=O)N1CCN(c2cccc(Cl)c2)CC1)c1ccccc1,-1,-2,-4,-2,51,85*,35
O=C(c1ccccc1)C1CCN(c2ncnc3sccc23)CC1,·,·,·,3,·,·,·
CCOc1ccc(NS(=O)(=O)c2ccc3c(c2)N(C(C)=O)CCS3)cc1,-2,3,2,-3,55,7,13
Cc1ccc2nc(-c3ccc(NC(=O)CSc4nc(N)cc(=O)[nH]4)cc3)sc2c1,0,0,5,4,-141,·,·
O=C(Nc1nc(-c2ccccn2)cs1)Nc1ccc(F)cc1F,0,0,14,1,70*,36,-20
O=C1Cc2c([nH]c3ccc([N+](=O)[O-])cc23)-c2ccccc2N1,-2,·,5,-23,85*,97*,71*
C=CS(=O)(=O)c1ccc(Oc2ccc(S(=O)(=O)C=C)cc2)cc1,-2,1,2,2,91*,69,26
O=C(Nc1ccc(OCC(F)(F)C(F)F)c(C(F)(F)F)c1)c1ccc(Cl)cc1,0,-2,7,0,90*,12,48
COc1ccc(S(=O)(=O)NNS(=O)(=O)c2ccc(OC)c(OC)c2)cc1OC,·,·,·,·,-7,·,·
